From ChEMBL document CHEMBL4513216, “Probing the Open Global Health Chemical Diversity Library for Multistage-Active Starting Points for Next-Generation Antimalarials” (ACS Infect Dis, 2020)

Assay: Toxicity liver stage against HepG2, at 10uM
Format: cell-based
Set-up: test concentration 10 uM, cell line HepG2-A16-CD81EGFP
Conditions: human, HepG2-A16-CD81EGFP cells; read-out: INHIBITION
In short: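 Uninfected HepG2-A16-CD81EGFP cells, 3 × 10^3 per well, 1536-well, plated on prespotted compound at 10 μM final, parasite-free screening media added to match infected plates; puromycin 10 μM positive, DMSO 0.5% negative; run in parallel with 48 h PbLuc assay at 37 °C, 5% CO2; viability by CellTiter-Glo luminescence, normalized to controls.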

SMILES	cytotoxicity at 10 µM
c1ccc2c(Cc3nnc([C@H]4CCN(CC5CC5)C4)o3)c[nH]c2c1	4.73%
COC(=O)c1cccc(C(=O)N2CCN(c3ccc(OC)cc3)CC2)n1	-7.12%
CC(=O)c1cn(CCC(=O)Nc2c3c(nn2C)CSC3)c2ccccc12	-1.93%
COC(=O)[C@H](CCSC)NC(=O)Cc1c(C)nn(-c2ccccc2)c1C	-1.65%
Cc1nnc2ccc(OCCNS(C)(=O)=O)nn12	-6.02%
CC1(C)OCC2(CO1)CN(S(=O)(=O)c1ccc(Cl)s1)C2	-0.295%
CN(C)c1ccc(C(O)CNC(=O)NCCCc2ccccc2)cc1 (stereo not given)	-10%
O=C(Cc1cccs1)Nc1cnn(C2CCOC2)c1 (stereo not given)	-7.86%
N#Cc1ccc(S(=O)(=O)Nc2cnn(C3CCOCC3)c2)cc1	-11.3%
COCCNC(=O)[C@]12COC[C@H]1CN(c1cc(OC)ncn1)C2	4.32%
CN1CCN(CC2CC2)C(=O)C12CCN(C(=O)c1cnccn1)CC2	7.95%
Fc1cccc(N2CCc3ncnc(N4CCOCC4)c3CC2)c1	9.49%
Cc1ccoc1C(=O)N1CC(C(=O)NCC2CC2)C2(CCOCC2)C1 (stereo not given)	-3%
CC(=O)c1cn(CCC(=O)N[C@H](C(=O)O)C(C)C)c2ccccc12	8.86%
O=c1[nH]c2nc(N3CCSCC3)ncc2c(=O)n1-c1cccc(F)c1	-1.82%
O=C(NCc1cccs1)C1CN(C(=O)c2cccs2)CC12CCOCC2 (stereo not given)	-11.5%
Cc1cc(C)n(CC(=O)Nc2cc(-c3ccncc3)[nH]n2)n1	-5.77%
O=C(CCn1cccn1)N1CCC(c2nnc(-c3ccsc3)o2)CC1	4.25%
CNC(=O)C1CCCN(C(=O)c2cncs2)C1 (stereo not given)	4.94%
Cc1nn(C)cc1-c1cc(C(=O)NCC(C)(C)c2ccc(F)cc2)n[nH]1	-1.29%
CSc1ncc(C(=O)NCCn2nccc2C)cn1	2.86%
Cc1ccsc1C(=O)N1CCC2(CC(N(C)c3ccncn3)C2)C1 (stereo not given)	-5.75%
CC(NC(=O)N1CCC2(C1)OCCO2)c1cccc(Cl)c1 (stereo not given)	-6.88%
N#Cc1cn(C2CC2)c(=O)n(Cc2noc(-c3cccs3)n2)c1=O	13%
COc1c(C2CCCN2Cc2nnc(C3CC3)n2C)c(C)nn1C (stereo not given)	7.06%
CC(c1ccco1)N(C(=O)Cn1nc2n(c1=O)CCCCC2)C1CC1 (stereo not given)	-6.17%
CC(c1ccco1)N(C)C(=O)NCCOc1ccc(C#N)cc1 (stereo not given)	-2.98%
CN(Cc1cnn(C)c1)C(=O)CCC(=O)c1ccc2c(c1)OCCO2	-1.14%

SMILES	cytotoxicity at 10 µM
O=C(c1cnc(NCCC2CCCO2)c(Cl)c1)N1CCOCC1 (stereo not given)	7.74%
CC(C)(C(=O)NCCS(N)(=O)=O)c1cccc(Br)c1	-8.35%
Cc1ccc(C(=O)N(CCC#N)Cc2ccccn2)cc1C	0.665%
N#Cc1cc(CSCCN2CCOCC2)ccc1F	-7.73%
CN(Cc1ccco1)C(=O)NCc1nnc2n1CCC2	16.9%
Cc1cc(N2CCN(C(=O)c3cc(Cl)c[nH]3)CC2)nc(C)n1	-2.43%
Cc1nn(CC(=O)N2CCN(c3cnccn3)CC2)c(C)c1Cl	7.76%
CC(C)c1nnc2n1CC(CNCc1ccsc1)CC2 (stereo not given)	-1.61%
CCOC(=O)c1ccc(Nc2ccc(OC)c(N3CCCC3=O)c2)nc1	8.46%
Cc1ccsc1CN(C)Cn1nccc1-c1cccnc1	7.49%
Cc1ccc(F)cc1NC(=O)CCn1cncn1	-0.639%
C[S+]([O-])c1nncn1CCCc1ccc(Cl)cc1 (stereo not given)	-8.64%
O=C(Cc1ccc(S(=O)(=O)C(F)F)cc1)N1CCCC1	-13.5%
CC(C)N(CCCNC(=O)C1CC1)S(C)(=O)=O	-5.55%
Cc1noc(CCCc2nc(C3CCOC3)no2)n1 (stereo not given)	3.5%
COCCn1ccc(NCc2cc3cc(F)ccc3o2)n1	-8.78%
CC(C)NC(=O)COc1nc(C(C)C)no1	-3.34%
Cc1ccccc1S(=O)(=O)NC(=O)CSc1ccc2c(c1)OCCO2	-1.85%
Cc1ccc(OCCC(=O)NC2CCc3nc(C)cn3C2)cc1 (stereo not given)	-5.59%
CC1CC2(CCN(C(=O)c3c[nH]cn3)CC2)c2ccccc21 (stereo not given)	2.44%
Cn1cc2c(n1)C(COCC1CC1)CN(Cc1ccsc1)C2 (stereo not given)	-76.1%
O=C(c1ccncc1F)N1CCc2ncnc(N3CCOCC3)c2CC1	-75%
Cc1ccc(S(=O)(=O)N2CCC3(CC(C(=O)NC4CCC4)=NO3)C2)cc1 (stereo not given)	-1.77%
Nc1ncc(CN2CCC(CCC(=O)NC3CC3)CC2)cn1	11.7%
CCN(CC)c1ncccc1CNCc1cc2ccccc2s1	4.43%
COc1cccc(-n2cc(-c3ccnc(N[C@H](CO)C(C)C)n3)cn2)c1	-2.04%
NC(=O)c1cn2cc(-c3ccccc3Cl)n(CC3CC3)c(=O)c2n1	-1.35%
